Laboratory results reported in ChEMBL document CHEMBL2169744, “Discovery and optimization of potent and selective imidazopyridine and imidazopyridazine mTOR inhibitors” (Bioorg Med Chem Lett, 2012).
Values after ≈ are worked out from the molar mass of the structure shown.

What was measured:
[1] = (§1) AUC in rat at 0.5 mg/kg, iv; format: ADME, organism-based, Plasma; set-up: dose 0.5 mg/kg, route intravenous; conditions: plasma
[2] = Volume of distribution at steady state in rat at 0.5 mg/kg, iv; format: ADME, organism-based; set-up: dose 0.5 mg/kg, route intravenous; conditions: in vivo, read-out: Vdss
[3] = Half life in rat at 0.5 mg/kg, iv; format: ADME, organism-based; set-up: dose 0.5 mg/kg, route intravenous; conditions: in vivo
[4] = (§2) Clearance in rat at 0.5 mg/kg, iv; format: ADME, organism-based; set-up: dose 0.5 mg/kg, route intravenous; conditions: in vivo
[5] = Inhibition of mTORC1-mediated 4EBP1-phosphorylation in human U87 cells; format: cell-based, U-87MG ATCC
[6] = target: Phosphatidylinositol 4,5-bisphosphate 3-kinase catalytic subunit alpha isoform (Homo sapiens, UniProt P42336); test: Inhibition of PI3Kalpha by AlphaScreen assay
[7] = target: Serine/threonine-protein kinase mTOR (Homo sapiens, UniProt P42345); test: Inhibition of mTOR by LanthaScreen assay
[8] = Solubility of the compound in simulated intestinal fluid; format: physicochemical
[9] = Clearance in rat at 1 mg/kg, iv; format: ADME, organism-based; set-up: dose 1 mg/kg, route intravenous; conditions: in vivo
[10] = Inhibition of mTORC2-mediated AKT Ser473-phosphorylation in human U87 cells; format: cell-based, U-87MG ATCC; conditions: U-87 MG
Outline: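 Cell assay in U87 cells measuring pAKT (S473), n ≥ 2.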

[11] = Plasma protein binding in rat at 5 mg/kg, po; format: ADME, organism-based; set-up: dose 5 mg/kg, route oral; conditions: read-out: PPB (converted)
[12] = Oral bioavailability in rat at 5 mg/kg; format: ADME, organism-based; conditions: in vivo
Outline: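 Rat oral PK at 5.0 mpk in 1% Tween 80, 2% HPMC, 97% H2O, pH 2.2 (methanesulfonic acid).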

[13] = tested on: Rattus norvegicus; test: as §1; format: ADME, organism-based, Plasma; set-up: dose 0.5 mg/kg, route intravenous; conditions: in vivo
[14] = tested on: Rattus norvegicus; test: as §2; format: ADME, organism-based; set-up: dose 0.5 mg/kg, route intravenous; conditions: in vivo
[15] = species: Rattus norvegicus; test: Unbound clearance in rat; format: ADME, organism-based; conditions: in vivo
[16] = Oral bioavailability in rat at 2 mg/kg; format: ADME, organism-based; conditions: in vivo
[17] = Clearance in rat at 0.3 mg/kg, iv; format: ADME, organism-based; set-up: dose 0.3 mg/kg, route intravenous; conditions: in vivo
Outline: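 Rat IV pharmacokinetics at 0.3 mpk, formulation 100% DMSO.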

[18] = Oral bioavailability in rat at 4 mg/kg; format: ADME, organism-based; conditions: in vivo
[19] = Homo sapiens, U-87 MG, read-out: IC50

Phosphatidylinositol 4,5-bisphosphate 3-kinase catalytic subunit alpha isoform, sequence (P42336 whole entry, canonical isoform): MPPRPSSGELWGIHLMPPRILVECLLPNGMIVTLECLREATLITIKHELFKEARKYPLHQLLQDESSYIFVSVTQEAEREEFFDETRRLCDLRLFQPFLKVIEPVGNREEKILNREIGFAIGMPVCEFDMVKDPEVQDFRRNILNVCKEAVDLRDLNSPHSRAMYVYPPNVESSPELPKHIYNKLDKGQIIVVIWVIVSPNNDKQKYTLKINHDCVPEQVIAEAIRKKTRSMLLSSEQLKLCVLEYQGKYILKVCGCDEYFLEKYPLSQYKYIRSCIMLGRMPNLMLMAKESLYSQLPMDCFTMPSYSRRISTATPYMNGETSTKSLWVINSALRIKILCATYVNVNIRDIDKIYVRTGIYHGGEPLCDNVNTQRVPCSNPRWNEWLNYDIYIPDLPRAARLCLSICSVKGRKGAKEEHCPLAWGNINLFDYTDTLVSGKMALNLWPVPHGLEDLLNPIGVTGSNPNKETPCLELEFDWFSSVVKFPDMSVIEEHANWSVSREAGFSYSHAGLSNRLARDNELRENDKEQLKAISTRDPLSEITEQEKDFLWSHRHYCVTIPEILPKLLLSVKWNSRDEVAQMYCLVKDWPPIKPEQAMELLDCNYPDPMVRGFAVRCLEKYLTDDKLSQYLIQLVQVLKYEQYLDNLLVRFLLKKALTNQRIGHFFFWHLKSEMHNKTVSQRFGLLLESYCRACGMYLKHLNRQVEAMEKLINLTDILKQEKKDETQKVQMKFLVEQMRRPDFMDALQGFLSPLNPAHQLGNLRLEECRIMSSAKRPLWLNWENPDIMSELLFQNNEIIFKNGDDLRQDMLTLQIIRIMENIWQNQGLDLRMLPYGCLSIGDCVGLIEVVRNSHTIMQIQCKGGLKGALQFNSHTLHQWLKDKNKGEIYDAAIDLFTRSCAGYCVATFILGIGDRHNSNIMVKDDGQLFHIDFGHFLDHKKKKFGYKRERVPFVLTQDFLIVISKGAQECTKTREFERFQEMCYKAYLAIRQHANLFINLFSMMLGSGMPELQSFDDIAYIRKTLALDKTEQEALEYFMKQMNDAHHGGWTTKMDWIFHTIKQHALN

SMILES	Vd [2] [L/kg]	half-life [3] [min]	clearance [4] [mL/min/kg]	IC50 [5, 19] [nM]	IC50 [6] [nM]	IC50 [7] [nM]	clearance [9] [mL/min/kg]	IC50 [10] [nM]	other results
Cc1nc(N)nc(-c2c(Nc3ccn(C)n3)nc3ccc(-c4cncnc4)cn23)n1	1	15.6	41.7		635	76			solubility [8]: 1 µg/mL (≈ 2.5 µM); IC50 ([5]; u-87mg atcc): Not Active
Cc1nc(N)nc(-c2c(Nc3ccn[nH]3)nc3ccc(-c4cccc(F)c4)cn23)n1				912	654	27	33.3	73	
CC(=O)Nc1cc(-c2c(Nc3ccn(C)n3)nc3ccc(-c4cnn(C(C)C)c4)cn23)nc(C)n1	2.1	258	8.33	694	> 125000	16			fraction unbound [11]: 0.004; AUC [1]: 1.8 µM·h; bioavailability [12]: 8%
Cc1nc(Nc2cnccn2)cc(-c2c(Nc3ccn[nH]3)nc3cccnn23)n1	2.5	25.2	96.7	66	122	6			
Cc1nc(N)nc(-c2c(Nc3cc[nH]n3)nc3ccc(-c4cccnc4C)cn23)n1				41	120	3	33.3	10	
CC(=O)Nc1cc(-c2c(Nc3ccn(C)n3)nc3ccc(-c4cccnc4C)cn23)nc(C)n1	1.7	168		230	4290	15			fraction unbound [11]: 0.025; AUC [13]: 7.6 µM·h; bioavailability [12]: 38%; CL [14]: 10 mL/min/kg
Cc1nc(N)nc(-c2c(Nc3cc[nH]n3)nc3ccc(-c4ccccc4F)cn23)n1				67	648	15	33.3	64	
Cc1nc(Nc2cccnn2)cc(-c2c(Nc3ccn[nH]3)nc3cccnn23)n1				276	173	24			
Cc1nc(N)nc(-c2c(Nc3cc[nH]n3)nc3ccc(-c4cnccc4C)cn23)n1				49	73	2	33.3	13	
Cc1cc(-c2ccc3nc(Nc4cc[nH]n4)c(-c4nc(C)nc(N)n4)n3c2)on1				72	177	3	33.3	7	
COc1ncccc1-c1ccc2nc(Nc3ccn[nH]3)c(-c3nc(C)nc(N)n3)n2c1				510	268	39	33.3	138	
Cc1nc(Nc2ccc(N3CCOCC3)nn2)cc(-c2c(Nc3ccn[nH]3)nc3cccnn23)n1	3.9	95.4	41.7	309	256	35			bioavailability [18]: 7%; solubility [8]: 98 µg/mL (≈ 208 µM)

More lines, main results first:

Vd [2] [L/kg]	half-life [3] [min]	clearance [4] [mL/min/kg]	IC50 [5, 19] [nM]	IC50 [6] [nM]	IC50 [7] [nM]	clearance [9] [mL/min/kg]	IC50 [10] [nM]	SMILES	other results
1.2	31.2	38.3	60	112	9			CC(=O)Nc1cc(-c2c(Nc3cc[nH]n3)nc3ccccn23)nc(C)n1	AUC [1]: 0.6 µM·h
4.1	42	117	347	3170	20			CC(=O)Nc1cc(-c2c(Nc3ccn(C)n3)nc3ccc(-c4cnco4)cn23)nc(C)n1	AUC [1]: 0.2 µM·h; bioavailability [12]: 3%
1.2	15		507	5840	65			Cc1nc(N)cc(-c2c(Nc3cc[nH]n3)nc3ccccn23)n1	CL free [15]: 515 mL/min/kg; bioavailability [16]: 2%; clearance [17]: 68.3 mL/min/kg; solubility [8]: 162 µg/mL (≈ 529 µM)
0.8	23.4	18.3	1230	1660	55			CC(=O)Nc1cc(-c2c(Nc3ccn(C)n3)nc3cccnn23)nc(C)n1	fraction unbound [11]: 0.033; CL free [15]: 555 mL/min/kg; AUC [1]: 1.3 µM·h; bioavailability [12]: 34%
9.1	70.8	103	85	54	3			COc1cnnc(Nc2cc(-c3c(Nc4cc[nH]n4)nc4cccnn34)nc(C)n2)c1	solubility [8]: 175 µg/mL (≈ 421 µM)
